Assay results from ChEMBL document CHEMBL4513216, “Probing the Open Global Health Chemical Diversity Library for Multistage-Active Starting Points for Next-Generation Antimalarials” (ACS Infect Dis, 2020).

Experiment: Toxicity liver stage against HepG2, at 10uM
Type: cell-based
Design: test concentration 10 uM, cell line HepG2-A16-CD81EGFP
Conditions: human, HepG2-A16-CD81EGFP cells; read-out: INHIBITION
In short: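 Uninfected HepG2-A16-CD81EGFP cells, 3 × 10^3 per well, 1536-well, plated on prespotted compound at 10 μM final, parasite-free screening media added to match infected plates; puromycin 10 μM positive, DMSO 0.5% negative; run in parallel with 48 h PbLuc assay at 37 °C, 5% CO2; viability by CellTiter-Glo luminescence, normalized to controls.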

SMILES | cytotoxicity at 10 µM
CSCC[C@H](NC(C)=O)c1nc(CCc2ccccc2)n[nH]1 | 5.08%
CCn1ncc(CN2CCc3c(nc(-c4cccnc4)[nH]c3=O)C2)c1C | 1.34%
Fc1ccccc1Cc1noc(CN2CCC(N3CCSCC3)CC2)n1 | -6.47%
O=C(Cn1cc(I)cn1)NCC1CCC1 | 14.5%
C[C@]1(O)CN(Cc2cccc(C(=O)O)c2)CC[C@@H]1Oc1cccc(F)c1 | -5.64%
Cc1cccc(CNc2cncc(-n3cccn3)n2)c1 | -7.09%
COc1nccc(N2CCN(Cc3ccc(C)cc3)C(=O)C2)c1C#N | -16.5%
O=S(=O)(CCNC1CCc2ncnn2C1)c1ccccc1 (stereo not given) | -5.58%
CC(C)n1ccnc1C1CCCN(c2ccncc2F)C1 (stereo not given) | -4.96%
COCCOCCCNC(=O)c1cc(Cl)cc2cccnc12 | 32.6%
CSC1(CNC(=O)CCc2ccc(Cl)s2)CCOCC1 | 6.45%
Cc1ccccc1N(CC(=O)NCCc1nnc2n1CCC2)S(C)(=O)=O | -0.69%
Cn1cc(CN2CC[C@]3(C[C@H](OCc4ccccn4)CO3)C2)cn1 | -1.08%
CNc1ncc(CN(C)c2nc(C3CCCC3)nc3c2cnn3C)cn1 | 24.1%
CCn1nnc2c1CCN(S(C)(=O)=O)C2COCc1ccccc1 (stereo not given) | 0.196%
Cc1cc(N2CCN(C(=O)c3cc(Cl)c[nH]3)CC2)nc(C)n1 | -2.43%
COc1ccc(N2CCCN(CC(=O)N3CCNC(=O)C3)CC2)cc1 | 6.06%
O=C(c1ccccc1F)N1CCN(c2ccc(-n3cccn3)nn2)CC1 | -18.3%
O=C(c1ccc(COc2ccc(Cl)cc2)o1)N1N=CCC1(O)C(F)(F)F (stereo not given) | 30%
O=C(Nc1ccc(-c2ccn[nH]2)cc1)C1CCCN(Cc2ccoc2)C1 (stereo not given) | -0.16%
CC(NC(=O)N(C)Cc1ccc(Cl)s1)c1ccccn1 (stereo not given) | 0.313%
CCCC(C(=O)NC1CCN(S(C)(=O)=O)CC1)n1cccc1 (stereo not given) | -3.71%

SMILES | cytotoxicity at 10 µM
CSc1ncccc1C(=O)N(CCO)Cc1ccccc1 | 2.22%
O=C(c1ccc(F)cc1)N1CCC2(CCN(Cc3ccccn3)C2=O)C1 (stereo not given) | -136%
Cc1cnc(C(=O)NC(COCC(C)C)c2ccco2)cn1 (stereo not given) | -19.6%
Cc1nnc(N2CCC(CCn3ccnc3C)CC2)o1 | -8.14%
CCCC(=O)NCCc1cc(NC)nc(-c2ccccn2)n1 | 1.12%
Cn1ccnc1SCCNC(=O)c1cc(S(N)(=O)=O)ccc1F | -3.45%
O=C(c1ccc2c(c1)CCCC2)N1CCOCC1c1ncon1 (stereo not given) | -7%
Cc1occc(=O)c1OCC(=O)N1CCN(c2ccccc2)CC1 | -2.88%
CN(C)S(=O)(=O)N1C[C@H]2CC[C@@H](C1)N(Cc1ccc3[nH]ccc3c1)C2 | 3.07%
O=C(Cc1ccccc1)NCc1ccc(-c2ccccc2C(=O)O)cn1 | -11.5%
COc1cc(N2CC[C@H]3OCC[C@@]3(COc3nccc(C)n3)C2)ncn1 | 11.8%
CC(C)CN(CC(O)c1ccc(F)cc1)C(=O)c1cc[nH]n1 (stereo not given) | -5.71%
CN1CCN(C(=O)c2cc(-c3cccs3)cs2)CC1 | 3.51%
C=C(C)COc1ccccc1C(=O)N1CCC(C(=O)NCC)C1 (stereo not given) | 8.89%
CCCn1cc(C(=O)NC(C)c2c(C)nn(CC)c2C)c(C)n1 (stereo not given) | 5.31%
CSc1nnc(C2CCN(C(=O)N3CCCC3)CC2)n1C | 2.11%
O=C1NC2(Cc3ccccc31)CN(CC1CCCC1)C2 | 7.58%
CNC(=O)C(C)(C)N1CCC[C@H]1C(=O)NCCN1CCOCC1 | 3.29%
CCn1ncnc1CN(CCOC)Cc1ccc(C)cc1 | -40.2%
CC(=O)N[C@H]1CCO[C@@H](c2cccc(NC(=O)c3ccc(=O)[nH]n3)c2)C1 | 4.46%
CCN1CCC2(CC1)c1nc[nH]c1CCN2S(C)(=O)=O | 6.33%
Cn1cc(CN2CCc3c(c(COCC#N)nn3C)C2)cn1 | -2.45%

SMILES | cytotoxicity at 10 µM
COc1cc(C(=O)N(CCC#N)Cc2ccccn2)ccc1C | 11.3%
O=C(c1ccnnc1)N1C[C@@H](OCc2cccnc2)[C@H]2OCCC[C@H]21 | 5.03%
Cc1ccc(OCC(=O)NCc2ccco2)nc1 | -0.224%
CC(C)Cc1nc(OCC(=O)O)c(C#N)c2c1CCC2 | -5.93%
CN(Cc1ccc(Cl)c(Cl)c1)C(=O)CNC(N)=O | -8.87%
CCN(CC)S(=O)(=O)c1ccc(CNC(=O)N2CCC(C#N)CC2)cc1 | 20%
NC(=O)CC1CCN(C(=O)c2cccn2Cc2cccs2)CC1 | -7.19%
CC1c2ncc(COCC3CC3)n2CCN1C(=O)c1ccn(C)n1 (stereo not given) | 0.993%
COc1ccc(F)c(CN2CCCC(c3cc(O)nc(C)n3)C2)c1 (stereo not given) | 7.3%
CCN(Cc1ccc(OC)c(F)c1)C(=O)c1ccc(C)[nH]c1=O | -8.08%
COCCn1c2c(ccc1=O)CC(NS(C)(=O)=O)CC2 (stereo not given) | 8.8%
CC(=O)N1CC(C)CN(Cc2ccon2)c2ccccc21 (stereo not given) | 2%
Cn1cnc(-c2cc(C(=O)N3CCOCC3)c3ccccn23)c1 | 4.79%
Cc1c(CS(C)(=O)=O)cccc1NCC1CCCCC1 | -8.98%
Fc1ccc(-c2cnc(CN3CCOC(Cn4cccn4)C3)o2)cc1 (stereo not given) | -12.1%
Cc1ccc(NC2CCN(C(=O)c3ccco3)CC2)nn1 | -14.3%
CCC(CN1CCCC1)NC(=O)C1(c2ccc(F)cc2)CC1 (stereo not given) | -1.76%
CCCc1c(C(=O)NC2CCCC2)nnn1-c1ccc(OC)cc1 | 5.65%
N#CC1(C(=O)NCC2CCC3(CCNCC3)O2)CC1 (stereo not given) | -5.22%
CS(=O)(=O)NCc1nnc2n1CCN(Cc1cccnc1)C2 | -70.9%
COc1ccc(C(=O)NCc2cc(N3CCOCC3)ncn2)o1 | 4.39%
CN(Cc1cccnc1)Cc1cn2c(n1)CN(C1CCOCC1)CC2 | 8.94%

SMILES | cytotoxicity at 10 µM
Cc1cccnc1C(Nc1nccc(C2CCCC2)n1)C1CC1 (stereo not given) | -121%
O=S1(=O)[C@@H](c2ccccc2)[C@H](CO)CN1c1ccccc1 | -5.41%
Cc1noc([C@H]2COC[C@H]3CN(C(=O)Cc4cccs4)C[C@H]32)n1 | 3.3%
O=C(c1cc[nH]n1)N1CC[C@@H]2CN(Cc3ccncc3)S(=O)(=O)[C@@H]2CC1 | 10.5%
COC(=O)CCN(CC1CCCO1)C(=O)Cc1ccc(OC)c(OC)c1 (stereo not given) | 4.08%
Cc1nc(Nc2nccs2)cc(C2CCCN2C2CCOCC2)n1 (stereo not given) | -7.08%
O=C(NCc1ccco1)[C@H]1C[C@@H]2CCN(c3nncs3)C[C@H]2O1 | 1.84%
Nc1cc2c(nn1)CCN(C(=O)c1csc(-c3ccccc3)n1)C2 | -12.4%
Cc1cc(N(C)Cc2cc(C)on2)n2nc(C)c(C)c2n1 | 19.2%
Cc1nc(C(=O)N2CCC(c3nccn3Cc3ccncc3)CC2)cs1 | -2.85%
Cc1cccc(Nc2ccc(C3CCCCN3)cn2)n1 (stereo not given) | -1.93%
Cn1cc(CN2CCOC[C@H]2c2nc(C(C)(C)C)co2)c2ccccc21 | 1.21%
CN(C)CCN1C(=O)CCCC12CCCN(Cc1ccc[nH]1)C2 (stereo not given) | -10.1%
CC(C)NC(=O)c1sccc1N(C)S(=O)(=O)c1ccc(Cl)cc1 | 9.22%
CC(C)Oc1ncnc2c1CCN(C(=O)c1cccn1C)CC2 | 6.95%
Cc1cc(Oc2ccccc2F)nc(C2CCCCN2)n1 (stereo not given) | 8.44%
O=C(NC1CC1)C1CNCCN1C(=O)CCOc1ccccc1 (stereo not given) | 2.08%
CCOc1ccc(C(=O)N2CCCCC2Cn2nc(C)cc2C)cn1 (stereo not given) | 6.6%
COc1ccc(Nc2ncccc2C#N)cc1N1CCCC1=O | 6.86%
CC(C)c1nc(CN2CCN(CC3CCCO3)CC2)cs1 (stereo not given) | -1.52%
CCc1nc2n(n1)CC(NCC(=O)Nc1nccs1)CC2 (stereo not given) | -7.13%
COc1ccc(Nc2nc(N)c(C(C)=O)s2)cc1Cl | 0.833%

SMILES | cytotoxicity at 10 µM
COCCN1CCCC2(CCN(c3nc(C)nc4c3CCC4)C2)C1=O (stereo not given) | -11.4%
O=C(COc1cccc2c1CCC2=O)NCCSc1ccccc1 | -1.22%
COCCN1CCC(CNC(=O)c2ccnc(-n3ccnc3)c2)CC1 | -1.63%
COC(=O)c1ccc(Cl)c(S(=O)(=O)Nc2ccc(F)c(C(N)=O)c2)c1 | 3.68%
CCNC(=O)[C@@H]1C[C@@H](N)CN1C(=O)CCc1ccc(C)c(C)c1 | 2.72%
COCCN1CCn2c(CN(C)C(C)C)cnc2C1 | -2.92%
CCCn1c(SCC(N)=O)nnc1-c1csc2c1CCCC2 | -1.42%
c1cc(CN2C[C@@H]3OCCN(CCN4CCCC4)[C@@H]3C2)cs1 | -1.46%
Fc1cnc(N2CCN3C[C@H](Oc4cncnc4)C[C@H]3C2)nc1 | -5.38%
CC(C)[C@]1(O)CN(C(=O)COCC(N)=O)C[C@H]1C | 7.37%
CCOCC1CN(C(=O)C2=CCCC2)Cc2cnn(CC)c21 (stereo not given) | 0.565%
O=C(NCc1ccc2c(c1)CCCO2)c1ccccc1C1CCNC1 (stereo not given) | 6.58%
O=C(c1nc(Cc2c[nH]c3ccccc23)no1)N1CCOCC1 | 11.1%
O=C(Cc1n[nH]c(-c2cncc(Br)c2)n1)NCc1cccnc1 | 2.74%
Cc1cc(C)nc(N2CCCC(c3nccn3CCCN(C)C)C2)c1 (stereo not given) | -7.97%
Cc1n[nH]c(C2CN(C(=O)c3cnc[nH]3)CCO2)n1 (stereo not given) | -0.265%
CCOC(C)c1noc(CN2CCN(c3nnc(C)s3)CC2)n1 (stereo not given) | -11.1%
N#CCCN(CC1CCCO1)C(=O)c1ccsc1 (stereo not given) | 0.325%
CSc1ccc(CN(C(=O)c2cc(=O)[nH]c(=O)[nH]2)C2CC2)cc1 | -44.8%
Cn1ccc2ccnc(CC3CN(C(=O)c4cscn4)C3)c21 | -28.6%
CO[C@H]1CC[C@H]2[C@H]1OCCN2CCOCc1ccccc1 | -114%
CC(C)Cc1noc(CN2CCC(NC(=O)c3cccs3)CC2)n1 | -17.9%
